Experimental findings from ChEMBL document CHEMBL4732180, “Discovery of novel positive allosteric modulators of the α7 nicotinic acetylcholine receptor: Scaffold hopping approach” (Eur J Med Chem, 2021) are described below.

The nature of data set [1]: Intrinsic clearance in human liver microsome at 1 to […] up to 40 mins. The format is ADME. The following applies: liver microsomes, dose 1-2.5 µM, read-out: CLH. (Liver microsomes are a subcellular fraction often used to study metabolism.)
Data set [2] can be described thus: Intrinsic clearance in mouse liver microsome at 1 to […] up to 40 mins. The format is ADME. The conditions noted are these: liver microsomes, dose 1-2.5 µM, read-out: CLH.
A short description of data set [3]: Intrinsic clearance in rat liver microsome at 1 to […] up to 40 mins. The data set is classed as ADME. The following applies: liver microsomes, dose 1-2.5 µM, read-out: CLH.
Data set [4] in a line: Apparent permeability across apical to basolateral side in vinblastine-treated human Caco2 cells at 1 uM after 180 mins by HPLC or UHPLC-MS/MS analysis. The data set is classed as ADME. The following applies: Caco-2. The method in brief:
(§1)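 Vinblastine-selected Caco-2 (VB-Caco-2) monolayers with high P-gp expression. Compound at 1 or 10 µM, measured apical-to-basolateral and basolateral-to-apical in HBSS with 25 mM HEPES. pH 7.4 on both sides, 37 °C, 120 rpm shaking, up to 180 min with compound-specific duration. Quantified by HPLC or UHPLC-MS/MS; PDR = Papp B-A / Papp A-B.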
For orientation: Caco-2 monolayers are a common model of the intestinal barrier.

The nature of data set [5]: Lipophilicity, logP of compound. The data set is classed as physicochemical. The conditions noted are these: octanol/water.
The nature of data set [6]: Apparent permeability across apical to basolateral side in vinblastine-treated human Caco2 cells at 10 uM after 180 mins by HPLC or UHPLC-MS/MS analysis. The format is ADME. The conditions noted are these: Caco-2. The essentials:
as §1

Data set [7] in a line: AUC (0 to 5 hrs) in Wistar rat plasma at 3 mg/kg, iv up to 5 hrs by HPLC-MS/MS analysis. Also on record: route intravenous, dose 3 mg/kg, time <=5. The format is ADME, organism-based.
Data set [8] is described as follows: AUC (0 to 5 hrs) in Wistar rat plasma at 3 mg/kg, po up to 5 hrs by HPLC-MS/MS analysis. The format is ADME, organism-based. Also on record: route oral, dose 3 mg/kg, time <=5.
Data set [9] can be described thus: AUC (0 to 5 hrs) in Wistar rat brain at 3 mg/kg, po up to 5 hrs by HPLC-MS/MS analysis. The data set is classed as ADME, organism-based. Also noted: route oral, dose 3 mg/kg, time <=5.
The nature of data set [10]: Clearance in Wistar rat plasma at 3 mg/kg, iv up to 5 hrs by HPLC-MS/MS analysis. The data set is classed as ADME, organism-based.
Data set [11] in a line: Volume of distribution in Wistar rat plasma at 3 mg/kg, iv up to 5 hrs by HPLC-MS/MS analysis. The data set is classed as ADME, organism-based.
Data set [12] is described as follows: Half life in Wistar rat plasma at 3 mg/kg, iv up to 5 hrs by HPLC-MS/MS analysis. The format is ADME, organism-based.
Data set [13] is described as follows: Cmax in Wistar rat plasma at 3 mg/kg, po up to 5 hrs by HPLC-MS/MS analysis. The data set is classed as ADME, organism-based. Also on record: route oral, dose 3 mg/kg, time <=5.
Data set [14] in a line: Cmax in Wistar rat brain at 3 mg/kg, po up to 5 hrs by HPLC-MS/MS analysis. The data set is classed as ADME, organism-based. Also on record: route oral, dose 3 mg/kg, time <=5.
Data set [15] in a line: Tmax in Wistar rat plasma at 3 mg/kg, po up to 5 hrs by HPLC-MS/MS analysis. The format is ADME, organism-based.
The nature of data set [16]: Tmax in Wistar rat brain at 3 mg/kg, po up to 5 hrs by HPLC-MS/MS analysis. The format is ADME, organism-based.

Broadly, the Papp A→B is the apparent permeability from the apical to the basolateral side of a cell layer. One may read the logP as the decadic logarithm of the partition coefficient of the neutral form, usually between octanol and water. High values mean higher lipophilicity, low ones lower lipophilicity. As for `CCC(=O)c1cc(-c2ccc(Cl)cc2)n(-c2ccc(S(N)(=O)=O)cc2)c1C`, the results for the microsomal CLint at […] in data set [1], in [2] and in data set [3] were 3 µL/min/mg, 26 µL/min/mg and 10 µL/min/mg, respectively. Besides, the Papp A→B at 3 h, 1 µM in data set [4] amounted to 90 nm/s. In addition, the logP in data set [5] was found to be 4.7.
What is called AUC(0-t) is exposure summed from dosing to a finite time, without extrapolation to infinity. The low end stands for less exposure, the high end for more exposure. Broadly, the clearance is the rate of elimination divided by the concentration. By Vd is commonly meant the apparent volume that relates the amount in the body to the concentration in plasma or blood. As usually defined, the half-life is the time needed for the level to fall by half in the phase considered. What is called Cmax is the maximum level reached in the sampled fluid or tissue. For orientation: Tmax means the time at which the peak concentration occurs. On to `NS(=O)(=O)c1ccc(-c2cc(C(=O)N3CC4CC4C3)nn2-c2ccc(Cl)cc2)cc1` (stereo not given), for which the microsomal CLint at […] in data set [1] was 4 µL/min/mg; in [2], 5 µL/min/mg; in [3], 10 µL/min/mg. Also, in data set [6], the Papp A→B at 3 h, 10 µM was 180 nm/s. Also, the AUC(0-t) amounted to 3.49 µg·h/mL in [7], 0.134 µg·h/mL in data set [8] and 0.158 µg·h/mL in data set [9]. This compound also yielded a logP in data set [5] of 3.1. In data set [10], the clearance came out at 0.846 L/h/kg. Moreover, the Vd in [11] came out at 1.17 L/kg. In [12], this compound showed a half-life of 0.97 h. Further, the Cmax in [13] came out at 0.0316 µg/mL; in data set [14] it was 0.0368 µg/mL. Also, the Tmax in [15] and in data set [16] was 2 h throughout.
With `CCC(=O)c1cc(-c2ccc(S(N)(=O)=O)cc2)n(-c2ccc(Cl)cc2)n1`, the microsomal CLint at […] in [1] turned out to be 18 µL/min/mg; in data set [2], 16 µL/min/mg; in data set [3], 20 µL/min/mg. Moreover, the Papp A→B at 3 h, 10 µM in data set [6] worked out at 200 nm/s. In data set [5], the log partition coefficient (logP) is 3.8.
